Measured values: PubChem BioAssay
The source made the active and inactive calls. Unless noted, no stated cut-off is given here; in the data, active means inhibition above about 30%; inactive means the rest.

Tests used:
[1] = SK-BR-3 cell growth inhibitors, pilot screen, 24 h, human (AID 572;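 active means viability at or below 10% of carrier control in both of two separate runs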;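 further: compound exposure lasted between 18 and 24 h rather than exactly 24 h; 100% = carrier-treated control wells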); conditions: SK-BR-3 viability, CellTiter-Glo luminescence, at 10 µM, stronger effect = lower value
[2] = HUVEC growth inhibition – cell-based, human, primary screen (AID 575;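 active means viability at or below 30% in both replicate assays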;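 further: 100% = median of untreated cell wells with 0.1% DMSO on each plate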); conditions: HUVEC proliferation, CellTiter-Glo luminescence, 72 h; at 10 µM; stronger effect = lower value
Procedure, shortened: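 Assay system: primary human umbilical vein endothelial cells / Buffer or medium: endothelial basal medium with 2% FBS plus growth supplements / Compound dosing: one dose, 10 µM final, 0.1% DMSO / Timing: 72 h treatment at 37 °C / Signal: CTG luminescence / Benchmarks: 32 DMSO-only cell-control wells (high), 32 MePR drug-control wells (low) per plate / Plate: collagen-coated 384-well format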

[3] = growth inhibitors of H69AR lung tumor, primary screen, human, duplicate replicates (AID 580;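 active means viability at or under a set limit in both replicates, limit being median viability minus 3 SD, cut at about 48% in these data, passing the limit was not always enough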;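 further: 100% = mean luminescence of untreated wells and 0% = no signal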); conditions: H69AR lung tumor cells viability, ATP luminescence, 72 h; at 10 µM; stronger effect = lower value
[4] = reversal of MRP1-mediated doxorubicin resistance, pilot screen, H69AR cells, doxorubicin co-treatment (AID 601;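 active means viability loss from added drug above about 55%, and viability with drug at most 40%, in both replicates, limit read from the data, passing the limit was not always enough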); conditions: CellTiter-Glo, 72 h, at 10 µM; for differential viability (reversal): stronger effect = higher value
[5] = 384-well plate pilot, post-Golgi transport modulator project, inhibition of yeast transport mutant growth (AID 636; in the data active means inhibition above about 31%); conditions: absorbance 615 nm, about 18 h, stronger effect = higher value
[6] = growth suppression of yeast trafficking mutant, preliminary HTS, modulators of trafficking downstream of Golgi apparatus project, 1536-format plate, OD 615 nm (AID 637); conditions: yeast transport mutant growth, absorbance 615 nm, 18 h; stronger effect = higher value
[7] = H69AR cells + 2 uM doxorubicin, measured here: viability with 2 uM doxorubicin, stronger effect = lower value
[8] = H69AR cells, compound alone cytotoxicity

Row | Structure (SMILES) | viability [1] | viability [2] | viability [3] | differential viability (reversal) ([4]; H69AR cells + 2 uM doxorubicin) | viability [4, 7] | viability [4, 8] | inhibition [5] | inhibition [6]
1 | CCn1c(Cc2ccccc2)nnc1SCC(=O)Nc1cc(C)on1 | 109% (inactive) | 114% (inactive) | 98.7% (inactive) | 7.78% (inactive) | 91% | 98.7% | -5.06% (inactive) | -2.95% (inactive)
2 | COc1ccc(N=C2C(=O)Nc3ccccc32)cc1 | 103% (inactive) | 66.7% (inactive) | 75.4% (inactive) | -4.16% (inactive) | 79.5% | 75.4% | -0.4% (inactive) | -1.45% (inactive)
3 | Cc1ccc(S(=O)(=O)N2CCN(c3nc(C)nc4sc(C)c(C)c34)CC2)cc1 | 95% (inactive) | 108% (inactive) | 99.5% (inactive) | -2.76% (inactive) | 102% | 99.5% | -3.73% (inactive) | -0.73% (inactive)
4 | CC(C)n1c(NCc2c[nH]c3ccccc23)nc2ccccc21 | 91% (inactive) | 79.6% (inactive) | 74.8% (inactive) | -3.61% (inactive) | 78.4% | 74.8% | -9.45% (inactive) | -5.16% (inactive)
5 | O=C(O)c1cccc(COCC(F)(F)C(F)F)c1 | 90% (inactive) | 88.2% (inactive) | 102% (inactive) | 6.01% (inactive) | 95.9% | 102% | -0.41% (inactive) | -3.87% (inactive)
6 | O=C1NC(c2cccnc2)C(C(=O)c2cccs2)C(O)(C(F)(F)F)N1 (stereo unspecified) | 116% (inactive) | 113% (inactive) | 103% (inactive) | 4.9% (inactive) | 97.7% | 103% | -0.27% (inactive) | -0.18% (inactive)
7 | CN(C)CCCOC(=O)CCc1ccccc1 | 95% (inactive) | 126% (inactive) | 96.3% (inactive) | 2.46% (inactive) | 93.9% | 96.3% | -4.73% (inactive) | -7.09% (inactive)
8 | CCOC(=O)n1c(=O)oc2cc(S(=O)(=O)N3CCCCC3)ccc21 | 97% (inactive) | 112% (inactive) | 90.2% (inactive) | -0.62% (inactive) | 90.8% | 90.2% | -4.27% (inactive) | -2.91% (inactive)
9 | O=C(Nc1nnc(C2CCCC2)s1)C1CCN(S(=O)(=O)c2ccc(Cl)cc2)CC1 | 92% (inactive) | 94.4% (inactive) | 72.3% (inactive) | 3.83% (inactive) | 68.5% | 72.3% | -5.87% (inactive) | -5.64% (inactive)
10 | COc1cccc(Nc2nnc(SCC(=O)N3CC(C)OC(C)C3)s2)c1 (stereo unspecified) | 92% (inactive) | 75.3% (inactive) | 102% (inactive) | 2.69% (inactive) | 99.1% | 102% | -2.4% (inactive) | -0.36% (inactive)
11 | COc1ccccc1NC(=O)CSc1nnc(Cn2nnc(-c3ccccc3)n2)n1-c1ccccc1 | 63% (inactive) | 88.7% (inactive) | 87.4% (inactive) | -5.36% (inactive) | 92.8% | 87.4% | -5.75% (inactive) | -1.45% (inactive)
12 | CCOC(=O)N1CCC(N(C(=O)Nc2cccc(OC)c2)C(C)CC)CC1 (stereo unspecified) | 129% (inactive) | 120% (inactive) | 96.9% (inactive) | 1.43% (inactive) | 95.5% | 96.9% | -2.21% (inactive) | 3.11% (inactive)
